Laboratory results: ChEMBL document CHEMBL1135783, “Selective agonists at group II metabotropic glutamate receptors: synthesis, stereochemistry, and molecular pharmacology of (S)- and (R)-2-amino-4-(4-hydroxy[1,2,5]thiadiazol-3-yl)butyric acid” (J Med Chem, 2002)

Columns and labels:
[1] = target: Metabotropic glutamate receptor 1 (Rattus norvegicus, UniProt P23385); assay: Compound was evaluated for the inhibitory activity against cloned Metabotropic glutamate receptor 1
How it was run: (§1)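 CHO cell lines stably expressing mGluR1α, mGluR2, mGluR4a or mGluR5a, grown at 37 °C in 5% CO2 in DMEM with reduced (S)-glutamine ([…]) and 10% dialyzed fetal calf serum. Cells were seeded 2 days before assay: 1.8 × 10^6 cells/well for inositol phosphate (PI hydrolysis) or 1.0 × 10^6 for cAMP formation. Antagonist activity was tested at 1 mM unless stated otherwise.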

[2] = target: Metabotropic glutamate receptor 4 (Rattus norvegicus, UniProt P31423); assay: Compound was evaluated for the inhibitory activity against cloned Metabotropic glutamate receptor 4; how it was run: as §1
[3] = target: Metabotropic glutamate receptor 5 (Rattus norvegicus, UniProt P31424); assay: Compound was evaluated for the inhibitory activity against cloned Metabotropic glutamate receptor 5; how it was run: as §1
[4] = target: Metabotropic glutamate receptor 2 (Rattus norvegicus, UniProt P31421); assay: Compound was evaluated for the inhibitory activity against cloned Metabotropic glutamate receptor 2; how it was run: as §1
Chain of Metabotropic glutamate receptor 2 (P31421 whole entry): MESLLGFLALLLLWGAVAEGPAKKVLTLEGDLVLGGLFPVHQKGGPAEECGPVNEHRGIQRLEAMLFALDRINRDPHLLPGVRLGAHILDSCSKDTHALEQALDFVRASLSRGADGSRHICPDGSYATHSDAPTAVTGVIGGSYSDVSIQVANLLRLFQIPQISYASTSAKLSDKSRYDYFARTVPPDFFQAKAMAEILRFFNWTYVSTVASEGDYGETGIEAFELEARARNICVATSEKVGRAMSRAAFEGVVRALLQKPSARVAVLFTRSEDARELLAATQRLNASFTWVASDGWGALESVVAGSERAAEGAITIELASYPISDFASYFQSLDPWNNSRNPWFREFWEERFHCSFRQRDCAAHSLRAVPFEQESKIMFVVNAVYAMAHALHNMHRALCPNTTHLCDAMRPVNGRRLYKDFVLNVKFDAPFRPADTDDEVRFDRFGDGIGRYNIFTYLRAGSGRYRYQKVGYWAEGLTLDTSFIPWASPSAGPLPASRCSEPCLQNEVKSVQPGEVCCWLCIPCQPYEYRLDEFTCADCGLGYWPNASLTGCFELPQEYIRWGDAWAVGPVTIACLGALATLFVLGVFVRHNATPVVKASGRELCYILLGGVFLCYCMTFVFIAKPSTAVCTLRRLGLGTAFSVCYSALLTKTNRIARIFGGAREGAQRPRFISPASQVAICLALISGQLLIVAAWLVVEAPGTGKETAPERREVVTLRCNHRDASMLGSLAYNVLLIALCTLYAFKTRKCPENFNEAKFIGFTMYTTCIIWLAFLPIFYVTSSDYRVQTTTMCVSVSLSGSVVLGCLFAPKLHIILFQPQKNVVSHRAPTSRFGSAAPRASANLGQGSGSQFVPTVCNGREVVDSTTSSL

Chain of Metabotropic glutamate receptor 5 (P31424 whole entry): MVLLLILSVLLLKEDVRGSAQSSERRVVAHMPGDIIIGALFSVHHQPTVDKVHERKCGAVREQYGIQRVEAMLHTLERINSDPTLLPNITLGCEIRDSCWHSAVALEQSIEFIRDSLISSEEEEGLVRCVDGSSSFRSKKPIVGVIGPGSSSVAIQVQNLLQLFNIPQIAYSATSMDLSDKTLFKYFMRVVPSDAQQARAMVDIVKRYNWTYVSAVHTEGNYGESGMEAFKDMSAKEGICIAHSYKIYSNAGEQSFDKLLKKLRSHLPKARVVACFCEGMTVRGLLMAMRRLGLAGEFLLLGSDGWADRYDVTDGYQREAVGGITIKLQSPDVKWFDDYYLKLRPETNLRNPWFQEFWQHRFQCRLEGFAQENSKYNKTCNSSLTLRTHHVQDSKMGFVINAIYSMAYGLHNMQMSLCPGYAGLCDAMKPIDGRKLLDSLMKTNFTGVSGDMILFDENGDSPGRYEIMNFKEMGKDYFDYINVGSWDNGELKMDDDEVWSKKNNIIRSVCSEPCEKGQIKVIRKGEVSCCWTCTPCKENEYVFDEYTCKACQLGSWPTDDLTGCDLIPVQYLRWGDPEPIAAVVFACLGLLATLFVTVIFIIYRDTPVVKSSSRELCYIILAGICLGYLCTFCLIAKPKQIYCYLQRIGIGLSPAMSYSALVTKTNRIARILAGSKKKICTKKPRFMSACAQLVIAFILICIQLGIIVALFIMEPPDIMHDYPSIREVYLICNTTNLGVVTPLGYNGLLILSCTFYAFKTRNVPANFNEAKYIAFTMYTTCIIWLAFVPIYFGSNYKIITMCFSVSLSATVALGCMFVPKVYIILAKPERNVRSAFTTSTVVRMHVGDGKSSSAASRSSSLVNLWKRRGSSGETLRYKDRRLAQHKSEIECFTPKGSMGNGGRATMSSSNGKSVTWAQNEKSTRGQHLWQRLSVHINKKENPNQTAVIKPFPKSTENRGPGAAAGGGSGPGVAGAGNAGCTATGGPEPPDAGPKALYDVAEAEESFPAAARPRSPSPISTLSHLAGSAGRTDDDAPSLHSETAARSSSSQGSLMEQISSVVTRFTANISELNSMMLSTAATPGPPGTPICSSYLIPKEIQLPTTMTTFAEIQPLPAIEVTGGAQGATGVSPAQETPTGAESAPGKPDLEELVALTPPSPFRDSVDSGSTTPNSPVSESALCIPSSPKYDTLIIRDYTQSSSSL
Chain of Metabotropic glutamate receptor 4 (P31423 whole entry): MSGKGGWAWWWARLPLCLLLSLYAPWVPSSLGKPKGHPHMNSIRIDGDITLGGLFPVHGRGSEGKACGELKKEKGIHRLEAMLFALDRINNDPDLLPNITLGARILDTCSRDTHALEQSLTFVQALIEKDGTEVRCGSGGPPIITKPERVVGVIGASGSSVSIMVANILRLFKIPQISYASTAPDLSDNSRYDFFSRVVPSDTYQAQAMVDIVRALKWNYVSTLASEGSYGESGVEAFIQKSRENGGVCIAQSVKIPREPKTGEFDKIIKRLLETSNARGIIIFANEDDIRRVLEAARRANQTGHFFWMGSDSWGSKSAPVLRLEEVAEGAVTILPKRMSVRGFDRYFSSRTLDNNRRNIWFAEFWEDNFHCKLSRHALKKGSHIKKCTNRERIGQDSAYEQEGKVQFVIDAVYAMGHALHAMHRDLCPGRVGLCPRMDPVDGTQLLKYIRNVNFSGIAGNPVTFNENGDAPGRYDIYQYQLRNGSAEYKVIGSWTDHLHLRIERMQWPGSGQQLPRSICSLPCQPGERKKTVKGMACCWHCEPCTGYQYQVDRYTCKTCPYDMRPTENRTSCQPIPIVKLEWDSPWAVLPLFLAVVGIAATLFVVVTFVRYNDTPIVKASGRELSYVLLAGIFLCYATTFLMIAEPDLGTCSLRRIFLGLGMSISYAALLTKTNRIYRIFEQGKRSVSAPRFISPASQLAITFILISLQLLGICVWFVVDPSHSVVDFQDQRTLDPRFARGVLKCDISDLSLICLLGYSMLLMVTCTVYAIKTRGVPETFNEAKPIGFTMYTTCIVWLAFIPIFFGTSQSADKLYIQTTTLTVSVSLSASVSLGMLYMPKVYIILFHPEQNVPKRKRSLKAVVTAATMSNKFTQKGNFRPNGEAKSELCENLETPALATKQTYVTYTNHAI
Chain of Metabotropic glutamate receptor 1 (P23385 whole entry): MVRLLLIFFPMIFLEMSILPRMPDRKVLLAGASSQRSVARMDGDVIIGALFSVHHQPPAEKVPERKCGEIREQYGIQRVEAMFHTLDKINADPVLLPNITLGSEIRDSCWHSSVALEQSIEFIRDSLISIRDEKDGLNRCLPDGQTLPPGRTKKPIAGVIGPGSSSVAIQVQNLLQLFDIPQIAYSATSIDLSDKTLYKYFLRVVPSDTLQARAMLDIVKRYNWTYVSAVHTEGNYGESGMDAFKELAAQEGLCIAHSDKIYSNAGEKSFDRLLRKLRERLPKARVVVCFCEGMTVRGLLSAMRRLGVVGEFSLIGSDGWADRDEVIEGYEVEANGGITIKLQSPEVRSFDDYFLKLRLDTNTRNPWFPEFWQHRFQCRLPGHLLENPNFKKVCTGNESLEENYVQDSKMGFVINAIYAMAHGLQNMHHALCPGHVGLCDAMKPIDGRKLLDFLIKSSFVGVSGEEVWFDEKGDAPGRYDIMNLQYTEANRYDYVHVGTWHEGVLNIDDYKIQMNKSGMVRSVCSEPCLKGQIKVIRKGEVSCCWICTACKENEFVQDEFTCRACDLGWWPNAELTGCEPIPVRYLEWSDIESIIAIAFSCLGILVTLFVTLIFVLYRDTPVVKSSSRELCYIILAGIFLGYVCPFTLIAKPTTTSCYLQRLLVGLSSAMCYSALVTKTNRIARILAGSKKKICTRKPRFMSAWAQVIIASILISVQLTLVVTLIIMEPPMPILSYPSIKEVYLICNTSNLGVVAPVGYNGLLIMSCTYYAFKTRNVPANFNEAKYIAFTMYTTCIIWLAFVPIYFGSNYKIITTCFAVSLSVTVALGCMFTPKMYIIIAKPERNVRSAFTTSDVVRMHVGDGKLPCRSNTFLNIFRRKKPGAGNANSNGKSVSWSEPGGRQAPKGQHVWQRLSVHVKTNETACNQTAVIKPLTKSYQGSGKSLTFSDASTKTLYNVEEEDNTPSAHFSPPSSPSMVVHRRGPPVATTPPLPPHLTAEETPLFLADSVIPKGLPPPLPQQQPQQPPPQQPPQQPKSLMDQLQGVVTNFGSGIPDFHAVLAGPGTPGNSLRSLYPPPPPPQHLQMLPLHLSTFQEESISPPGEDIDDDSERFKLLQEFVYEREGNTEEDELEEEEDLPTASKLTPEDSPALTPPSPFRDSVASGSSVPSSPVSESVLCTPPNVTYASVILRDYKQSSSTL

| EC50 [1] [µM] | EC50 [2] [µM] | EC50 [3] [µM] | EC50 [4] [µM] | SMILES |
| --- | --- | --- | --- | --- |
| > 1000 | > 1000 | 190 | – | N[C@@H](CCc1nsnc1O)C(=O)O |
| > 1000 | > 1000 | > 1000 | – | N[C@H](CCc1nsnc1O)C(=O)O |

Further lines, the molecule ahead of its results:

| SMILES | EC50 [1] [µM] | EC50 [2] [µM] | EC50 [3] [µM] | EC50 [4] [µM] |
| --- | --- | --- | --- | --- |
| N[C@H](Cc1cc(=O)[nH]o1)C(=O)O | > 1000 | > 1000 | > 1000 | > 1000 |
| N[C@@H](Cc1cc(=O)[nH]o1)C(=O)O | 250 | > 1000 | 490 | > 1000 |
| N[C@@H](CCC(=O)O)C(=O)O [GLUTAMIC ACID] | – | 12 | – | – |
| N[C@@H](CCCC(=O)O)C(=O)O [(S)-2-AMINOADIPIC ACID] | – | – | > 1000 | – |
